Reference: BindingDB's records for doi:10.1016/j.ejmech.2014.12.041 (Jagiellonian University Medical College, 2015)

How the values were obtained:
[1] = target: 5-hydroxytryptamine receptor 7 (Homo sapiens, UniProt P34969); test: Antagonist activity at human 5HT7 receptor expressed in HEK293 cells assessed as inhibition of serotonin-induced cAMP concentration at 10^-6 M by adenylate cyclase activity based HTRF assay relative to control
[2] = target: T1, 5-hydroxytryptamine receptor 1A (Homo sapiens, UniProt P08908); test: Antagonist activity at human 5HT1A receptor expressed in HEK293 cells assessed as inhibition of serotonin-induced cAMP concentration at 10^-6 M by adenylate cyclase activity based HTRF assay relative to control
T1 sequence (P08908 whole entry): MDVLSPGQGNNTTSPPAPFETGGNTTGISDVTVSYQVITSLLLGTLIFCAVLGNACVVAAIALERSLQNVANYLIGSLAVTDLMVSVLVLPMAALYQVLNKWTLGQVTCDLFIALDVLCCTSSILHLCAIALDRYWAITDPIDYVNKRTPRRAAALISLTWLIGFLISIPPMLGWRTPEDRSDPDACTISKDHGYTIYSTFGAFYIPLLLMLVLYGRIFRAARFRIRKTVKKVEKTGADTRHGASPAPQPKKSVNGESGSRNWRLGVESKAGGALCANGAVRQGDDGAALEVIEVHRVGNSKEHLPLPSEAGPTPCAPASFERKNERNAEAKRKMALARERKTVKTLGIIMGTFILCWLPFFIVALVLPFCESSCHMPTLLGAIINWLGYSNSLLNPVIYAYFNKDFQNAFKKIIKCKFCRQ
Procedure, shortened: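 Human 5-HT1A in HEK-293 cells and human 5-HT7 in CHO cells, per the text. Compounds were tested at a single 10^-6 M concentration, in duplicate. Read-out was % inhibition of the control agonist cAMP response, measured by HTRF against the maximal effect of 300 nM serotonin. Reference antagonists were methiothepin (5-HT7) and WAY-100635 (5-HT1A).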

Sequence of 5-hydroxytryptamine receptor 7 (P34969 whole entry): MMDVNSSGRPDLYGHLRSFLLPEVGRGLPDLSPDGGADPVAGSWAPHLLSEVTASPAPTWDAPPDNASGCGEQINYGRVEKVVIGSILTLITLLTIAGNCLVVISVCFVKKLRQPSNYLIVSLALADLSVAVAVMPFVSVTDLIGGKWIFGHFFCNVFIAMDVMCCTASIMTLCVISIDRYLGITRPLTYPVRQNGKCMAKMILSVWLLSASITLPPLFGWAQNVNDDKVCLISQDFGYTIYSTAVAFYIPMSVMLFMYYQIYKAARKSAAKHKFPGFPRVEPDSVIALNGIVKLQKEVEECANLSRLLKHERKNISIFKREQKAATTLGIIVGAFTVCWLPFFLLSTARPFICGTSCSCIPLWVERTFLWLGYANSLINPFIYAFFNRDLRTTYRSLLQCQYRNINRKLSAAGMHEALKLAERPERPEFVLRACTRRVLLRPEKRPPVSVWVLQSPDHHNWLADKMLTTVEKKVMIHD

## O=C([C@@H]1CCCN1C(=O)CCCCN1CCN(c2ccccc2-c2ccccc2)CC1)N1CCCCC1
[1]
  Inhibition: 91%

## CSc1ccccc1N1CCN(CCCCCC(=O)N2Cc3ccccc3C[C@H]2C(N)=O)CC1
[2]
  Inhibition: 98%

## CC(C)c1ccccc1N1CCN(CCCCCCC(=O)N2CCC[C@H]2C(=O)N2CCCCC2)CC1
[2]
  Inhibition: 100%

## NC(=O)[C@@H]1Cc2ccccc2CN1C(=O)CCCCN1CCN(c2ccccc2-c2ccccc2)CC1
[1]
  Inhibition: 94%
